Results on 3 compounds are retold here after ChEMBL document CHEMBL1154262, “Inhibitors of osteoclast formation from rhizomes of Cibotium barometz” (J Nat Prod, 2009).

Series [1] is described as follows: Inhibition of osteoclastogenesis in RANKL and M-CSF-stimulated mouse BMDM cells at 200 uM after 4 days by TRAP assay. It counts as functional. The settings on record: 96 h. Summed up:
(§1)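 Mouse femur/tibia marrow cells grown 3 days at 37 °C in R-MEM/10% FBS with M-CSF 100 ng/mL to give BMMs, lifted with trypsin/EDTA. They were then differentiated with M-CSF 20 ng/mL and RANKL 100 ng/mL plus compound, with medium changed every 2 days. At day 4, TRAP staining was done and TRAP-positive multinucleated cells per well were counted relative to DMSO control.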

For the next series, the system named is BMDM. In words: Inhibition of osteoclastogenesis in RANKL and M-CSF-stimulated mouse BMDM cells after 4 days by TRAP assay. In kind it is functional, cell-based. Put shortly: as §1
Series [2] is described as follows: Cytotoxicity against RANKL and M-CSF-stimulated mouse BMDM cells at 100 to 200 uM after 72 hrs by MTS-cell titer assay. In kind it is cell-based. Put shortly:
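Bone marrow macrophages from femora and tibia of 6-8 week old mice, expanded 3 days in R-MEM/10% FBS with M-CSF 100 ng/mL, then trypsin/EDTA-lifted. Cells exposed to compound alongside recombinant M-CSF 20 ng/mL plus RANKL 100 ng/mL for 72 h at 37 °C. Percent survival read by MTS (CellTiter 96 Aqueous) against DMSO-treated control.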
(In general: Tetrazolium assays rely on reduction of a dye to a coloured formazan, in cell work by metabolically active cells.)

By inhibition is commonly meant the drop in the measured response relative to a control, in per cent. `CCCCC/C=C\C/C=C\CCCCCCCC(=O)OC[C@@H](O)CO[C@H]1O[C@H](CS(=O)(=O)O)[C@@H](O)[C@H](O)[C@H]1O` came in with an inhibition at 200 µM in series [1] of 97%. In addition, the Activity entry in the series with BMDM is “Dose-dependent effect”.

`CC1=CC(=O)CC(C)(C)[C@@]1(O)/C=C/[C@H](C)O[C@@H]1O[C@H](CO)[C@@H](O)[C@H](O)[C@H]1O` [6S,9S-ROSEOSIDE] had an inhibition at 200 µM in series [1] of 75%. Besides, the values for the Activity entry (with BMDM; in series [2]) were “Dose-dependent effect” and “Non-toxic”, respectively.

Consider `CO[C@@H]1C[C@](O)(CO[C@@H]2O[C@H](CO)[C@@H](OC(=O)/C=C/c3ccc(O)c(O)c3)[C@H](O)[C@H]2O)[C@H](OC)O1` [CIBOTIUMBAROSIDE B], for which the inhibition at 200 µM in series [1] came out at 73%. Moreover, the Activity entry with BMDM is “Dose-dependent effect”; in series [2], “Non-toxic”.
